A short description of test [1]: inhibitors of TNFa-induced NFkB p65 translocation, primary screen, imaging, HUVEC, MLSMR starter and 10KST1 sets (AID 438;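 active = inhibition above 20% together with a positive visual image hit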;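 also: compound added about 3h40 before a 20 min TNFalpha stimulation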;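 as to inhibition: signal is the nuclear over cytoplasmic p65 intensity ratio per well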). The following applies: HUVEC TNFa-induced p65 nuclear translocation; cell count: measured here: nuclei count (cytotoxicity indicator), at 2.08 µM; inhibition: at 2 µM, stronger effect = higher value, 0% TNFa-plus-vehicle, 100% no-TNFa wells.
The nature of test [2]: endothelial E-selectin expression blockers – imaging, HUVEC, immunofluorescence, MLSMR starter and 10KST1 sets, primary screen (AID 487;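 active = visually confirmed hit in the image check and inhibition above 20%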;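 as to inhibition: signal is fraction of cell area covered by stained E-selectin grains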;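 as to nuclei count: 100% = median nuclei count of all wells on the same plate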). The following applies: HUVEC TNFalpha-induced E-selectin immunofluorescence imaging, at 2 µM; inhibition: stronger effect = higher value; nuclei count: measured here: cell number, toxicity.
A short description of test [3]: Primary imaging screen for DUSP6 inhibitors that restore phospho-Erk in transfected HeLa cells, chemical complementation (AID 609;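 active = compounds giving at least 50% inhibition in the cell-based MKP-3 phosphatase rescue imaging test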;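 as to inhibition: phospho-Erk level distribution per well compared with pooled transfected vehicle control wells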). The following applies: HeLa MKP-3 transfected, phospho-Erk imaging KS statistic, at 10 µM, cells stimulated with TPA for 15 min.
Test [4] concerns the target Dual specificity protein phosphatase 6 (Homo sapiens) (UniProt Q16828). The description is as above. The following applies: HeLa MKP-3 transfected, phospho-Erk imaging KS statistic; at 10 µM; stronger effect = higher value; cells stimulated with TPA for 15 min.
The target of test [5] is Voltage-gated potassium channel subunit beta-2 (Rattus norvegicus) (UniProt P62483). Nature of the test: inhibitors of rat Kvbeta2 reductase activity – biochemical, NADPH fluorescence, primary screen (AID 622).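 Also: slope of raw intensity against log time taken from 70 to 1610 s.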 The following applies: recombinant KvBeta, 4-cyanobenzaldehyde reduction, at 10 µM, stronger effect = higher value.
Sequence of Voltage-gated potassium channel subunit beta-2 (Rattus norvegicus) (P62483 whole entry, looked up): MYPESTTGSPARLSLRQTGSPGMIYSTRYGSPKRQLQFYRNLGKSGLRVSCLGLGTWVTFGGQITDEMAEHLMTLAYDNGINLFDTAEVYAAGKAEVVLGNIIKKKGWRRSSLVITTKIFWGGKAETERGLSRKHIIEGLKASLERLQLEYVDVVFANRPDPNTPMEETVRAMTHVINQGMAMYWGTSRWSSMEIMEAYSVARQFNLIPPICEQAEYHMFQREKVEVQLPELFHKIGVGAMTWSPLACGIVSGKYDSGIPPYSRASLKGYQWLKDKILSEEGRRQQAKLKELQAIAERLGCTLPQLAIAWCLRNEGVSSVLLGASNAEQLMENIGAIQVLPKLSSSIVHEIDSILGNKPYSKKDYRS
Test [6] has the same target. Kind of test: enhancers of rat Kvbeta2 NADPH turnover – biochemical, NADPH fluorescence, primary screen (AID 623;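 active = NADPH fluorescence slope more negative than the mean of all samples by about 3 SD, 99.7% confidence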;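 also: fluorescence intensity change per second fitted from 20 to 320 s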). To be noted: Recombinant KvBeta, NADPH fluorescence decrease slope, 10 min; at 10 µM; stronger effect = lower value.
Test [7] concerns the target Muscarinic acetylcholine receptor M4 (Homo sapiens) (UniProt P08173). Nature of the test: M4-linked GIRK flux change, two-sided – cell-based, HEK293 M4/GIRK, thallium flux, BTC-AM, M4 allosteric agonist project, primary screen (AID 625;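 active = fluorescence slope after compound addition differing from the mean of all tested samples at 99.7% confidence, mostly higher but some lower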;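 also: thallium influx through GIRK channels coupled to M4 in HEK293 cells with BTC-AM dye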). The following applies: at 10 µM, actives lie on both sides. An outline of the steps:
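Material: HEK293 cells with M4 receptor and GIRK channels; Times: cells overnight at 37 °C, BTC-AM loading 1 h, reads 2 min total; Technique: kinetic BTC-AM fluorescence sampled at 1 Hz, 10 s pre-addition baseline; Read-out basis: slope over 15–24 s of trace normalized to starting intensity; Controls: carbachol positive, DMSO negative.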

Test [8] in a line: inhibitors of larval lipid processing in zebrafish, primary screen, whole organism, PED6 fluorescence, gall bladder and intestine (AID 686;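 active = a full or partial loss of lipid-probe fluorescence in the fish gall bladder, intestine or both, judged by eye; inactive = no fluorescence loss, or compound toxic to the fish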;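 also: larvae 5 to 7 days old with five fish per well; signal comes from phospholipase A2 cleavage of quenched PED6 carried via bile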). To be noted: Zebrafish larvae PED6 lipid processing, fluorescence scoring; screened at 20 µM (by protocol). An outline of the steps: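 Incubation: overnight exposure of larvae to compound plus PED6 / Test system: live zebrafish larvae aged 5-7 days, whole organism / Amount: 5 larvae per well / Read-out basis: visual per-well fluorescence inhibition score / Signal: visual fluorescence microscopy scoring of gall bladder, gut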

A short description of test [9]: loss of swimming-algae plug formation – whole organism, Chlamydomonas reinhardtii, WT vs cilia-less mutant, absorbance, 96-well, primary screen (AID 463189;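 active = inhibition at or above 50% relative to wild type and mutant plate controls; inactive = inhibition below 50%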;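 also: 0% = wild type cc124 cells in DMSO and 100% = ciliumless bld1 mutant cells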). The following applies: Chlamydomonas reinhardtii gravitaxis, OD600 absorbance, 2 days; at 10 µM; stronger effect = higher value.
Setting [10] is: measured here: cell density z-score.
[11] abbreviates: measured here: nuclear c-Myc green intensity z-score.
[12] abbreviates: measured here: nuclear pErk red intensity z-score, stronger effect = higher value.

Calls of active or inactive are those of the source.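 The calls were made as follows, unless noted: active = fluorescence slope higher than the sample average by over 3 SD (cut at about -0.22 in these data, passing the limit was not always enough); inactive = the rest.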

Sequence of Dual specificity protein phosphatase 6 (Homo sapiens) (Q16828 whole entry, looked up): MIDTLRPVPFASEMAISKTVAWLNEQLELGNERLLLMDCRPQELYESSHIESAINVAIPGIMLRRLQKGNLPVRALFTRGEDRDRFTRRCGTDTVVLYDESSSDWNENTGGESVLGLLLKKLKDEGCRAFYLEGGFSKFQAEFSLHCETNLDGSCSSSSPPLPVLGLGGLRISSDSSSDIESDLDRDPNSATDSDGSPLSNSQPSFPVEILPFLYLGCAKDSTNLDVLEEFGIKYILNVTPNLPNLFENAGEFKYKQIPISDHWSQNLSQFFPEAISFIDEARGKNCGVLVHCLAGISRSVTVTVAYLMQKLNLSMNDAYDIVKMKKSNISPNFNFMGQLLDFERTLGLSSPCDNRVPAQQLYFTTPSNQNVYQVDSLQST
Sequence of Muscarinic acetylcholine receptor M4 (Homo sapiens) (P08173 whole entry, looked up): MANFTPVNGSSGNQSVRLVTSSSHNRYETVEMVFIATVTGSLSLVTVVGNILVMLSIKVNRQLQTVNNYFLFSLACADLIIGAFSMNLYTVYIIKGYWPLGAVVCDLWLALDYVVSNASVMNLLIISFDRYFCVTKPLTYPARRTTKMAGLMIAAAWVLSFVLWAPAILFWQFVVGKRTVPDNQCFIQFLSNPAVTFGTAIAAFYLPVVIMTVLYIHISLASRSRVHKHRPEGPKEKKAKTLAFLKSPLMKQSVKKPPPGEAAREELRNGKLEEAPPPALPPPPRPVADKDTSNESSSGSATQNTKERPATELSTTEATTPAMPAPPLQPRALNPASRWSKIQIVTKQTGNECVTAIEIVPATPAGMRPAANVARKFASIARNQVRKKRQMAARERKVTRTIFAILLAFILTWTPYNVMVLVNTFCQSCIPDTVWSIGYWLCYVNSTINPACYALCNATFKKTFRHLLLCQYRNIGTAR

Turning to `O=c1cc(-c2ccco2)nc(-c2cccs2)o1`, the cell count in test [1] turned out to be 667. The inhibition in test [1] is 5.6% (inactive); in test [2], 7.4% (inactive); in [4], 9.91% (inactive); in [9], 22.8% (inactive). In test [2], this compound gave a nuclei count of 99.4%. Also, the results for the z-score in test [3] (setting [10]), in test [3] (setting [11]) and in test [3] (setting [12]) were -0.166, -0.514 and -0.386, respectively. The fluorescence slope in [5] was -0.561 (inactive); in [7], 0.0053 (inactive). Also, in [6], the NADPH fluorescence slope was -5.3e-05 (inactive). Also, the compound was classed as inactive in [8].
For `CC1(C)CCN(Cc2ccccc2)C1CC#N` (stereo unspecified), the cell count in [1] was found to be 572. In addition, the inhibition in test [1] is -1.7% (inactive); in test [2], -7.9% (inactive); in test [4] it was 3.97% (inactive); in [9], 34.2% (inactive). The compound also had a nuclei count in [2] of 134%. Also, the z-score in test [3] (setting [10]) was -0.215; in test [3] (setting [11]) it was -0.992; in test [3] (setting [12]) it was 0.527. Further, the fluorescence slope in test [5] was -0.353 (inactive); in test [7], 0.00545 (inactive). In addition, the NADPH fluorescence slope in test [6] was 8.5e-06 (inactive). Moreover, the compound was classed as inactive in test [8].
For `O=C1CCCN1c1ccc(S(=O)(=O)NCc2ccco2)cc1`, in test [1], the cell count turned out to be 702. Besides, the inhibition in [1] is 3.6% (inactive); in test [2], -53.1% (inactive); in test [4], 15.9% (inactive); in [9], 15.5% (inactive). In addition, the nuclei count in test [2] is 180%. The figures for the z-score in test [3] (setting [10]), in test [3] (setting [11]) and in [3] (setting [12]) were 0.977, -0.343 and 1.6, respectively. Moreover, the results for the fluorescence slope in test [5] and in test [7] were -0.489 (inactive) and 0.00466 (inactive), respectively. Besides, in [6], the NADPH fluorescence slope was -3.7e-05 (inactive). Further, in [8], the compound was classed as inactive.
For the compound `Cc1nc(NCCO)c(C#N)c2c1COC(C)(C)C2`, the cell count in test [1] turned out to be 538. The inhibition was -2.6% (inactive) in test [1], -147% (inactive) in test [2], 15.4% (inactive) in test [4] and 5.51% (inactive) in [9]. The compound further had a nuclei count in [2] of 132%. Besides, the z-score in [3] (setting [10]) is -0.0329; in test [3] (setting [11]), 1.94; in test [3] (setting [12]), -1.24. Besides, the fluorescence slope in test [5] is -0.464 (inactive); in test [7] it was 0.0044 (inactive). The NADPH fluorescence slope in test [6] is -3.6e-05 (inactive). Besides, in test [8], the call was inactive.
For `O=C(NCCN1CCCCC1)/C(=N\O)c1ccccc1`, the cell count in test [1] came out at 515. In addition, the inhibition in test [1] was -13% (inactive); in test [2], 18.4% (inactive); in [4] it was 23.8% (inactive); in [9], 2.85% (inactive). For the same compound, the nuclei count in test [2] was determined as 155%. In addition, the z-score was 1.4 in test [3] (setting [10]), 0.164 in test [3] (setting [11]) and -0.171 in [3] (setting [12]). Further, the fluorescence slope in [5] is -0.4 (inactive); in test [7], 0.00408 (inactive). In addition, the NADPH fluorescence slope in test [6] was -3.3e-05 (inactive). For the same compound, the result in test [8] was inactive.
As for `CCCCc1[nH]c(=O)c(C#N)c2c1CSC(C)(C)C2`, the cell count in test [1] was 551. Also, the inhibition is 0.5% (inactive) in [1], -122% (inactive) in [2], 17.4% (inactive) in [4] and 0.152% (inactive) in [9]. Besides, the nuclei count in test [2] came out at 132%. Moreover, the z-score is 0.749 in test [3] (setting [10]), 0.642 in [3] (setting [11]) and -1.4 in test [3] (setting [12]). In addition, the values for the fluorescence slope in test [5] and in test [7] were -0.482 (inactive) and 0.00497 (inactive), respectively. In addition, the NADPH fluorescence slope in test [6] was -0.000112 (inactive). For the same compound, the result in [8] was inactive.
Take `N#Cc1nc(-c2cccs2)oc1NCc1ccccc1Cl`: the cell count in [1] was found to be 657. The inhibition is 3.4% (inactive) in test [1], -84% (inactive) in [2], 1.63% (inactive) in [4] and -1.01% (inactive) in test [9]. Further, in [2], the nuclei count worked out at 107%. Also, the z-score in [3] (setting [10]) is -2.24; in test [3] (setting [11]) it was 1.03; in [3] (setting [12]), 1.6. Further, the values for the fluorescence slope in test [5] and in test [7] were -0.513 (inactive) and 0.00761 (inactive), respectively. Besides, the NADPH fluorescence slope in [6] was -3.2e-05 (inactive). In addition, the compound was called inactive in [8].
